Data from ChEMBL document CHEMBL3853287, “Characterization of Emodin as a Therapeutic Agent for Diabetic Cataract” (J Nat Prod, 2016).
Activity calls are given as the source filed them. No cut-off for these calls is given here.

Assays:
[1] = test system: Mus musculus; experiment: In vivo inhibition of aldose reductase in transgenic PAR37 mouse expressing human aldose reductase assessed as reduction in vacuolization at 80 mg/kg, po for 16 days by hematoxylin/eosin staining; format: functional, organism-based
Outline: (§1)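 Drug dissolved in DMSO was given in the drinking water of nursing mothers from the pups' birthdate, dosed at 80 mg kg−1 to the mother; vehicle group received DMSO. Pups were PAR37 human AR transgenic mice or nontransgenic littermates, balanced by gender, n = 3. Lenses were taken at P16 and sectioned with H&E staining, and vacuolated cross-sectional area was measured as percent of lens.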

[2] = test system: Mus musculus; experiment: In vivo inhibition of aldose reductase in wild type mouse assessed as reduction in vacuolization at 80 mg/kg, po for 16 days by hematoxylin/eosin staining; format: functional, organism-based; outline: as §1
[3] = test system: Mus musculus; experiment: In vivo inhibition of aldose reductase in transgenic PAR37 mouse expressing human aldose reductase assessed as vacuolization at 80 mg/kg, po for 16 days by hematoxylin/eosin staining (reference value: 18%); format: functional; design: scale not given: the % may be the effect or the level left; outline: as §1
[4] = target: T1, Aldo-keto reductase family 1 member B1 (Homo sapiens, UniProt P15121); experiment: Inhibition of human recombinant aldose reductase expressed in Escherichia coli using DL-glyceraldehyde as substrate in presence of NADPH by spectrophotometric analysis
[5] = target: T1, Aldo-keto reductase family 1 member B1; experiment: Uncompetitive inhibition of human recombinant aldose reductase expressed in Escherichia coli using DL-glyceraldehyde as substrate by double reciprocal plot analysis
[6] = Cytotoxicity against human FHL124 cells assessed as reduction in cell viability at 10 uM after 24 hrs by MTT assay; format: toxicity, cell-based; conditions: fhl124, 24 h
Outline: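 FHL 124 human lens epithelial cells grown in low-glucose (1 g L−1) DMEM with 4 mM L-glutamine and 5% FBS at 37 °C, 5% CO2. Seeded at 10^4 cells, treated with emodin for 24 h, then given MTT for 4 h. Viability read as absorbance at 570 nm.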

[7] = target: T1, Aldo-keto reductase family 1 member B1; experiment: Inhibition of aldose reductase in human FHL124 cells assessed as reduction in high glucose-induced elevation of sorbitol accumulation at 5 uM after 24 hrs by colorimetric assay; format: cell-based
Outline: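 FHL 124 cells (10^5 per 60 mm dish) treated with emodin (5 μM) plus low (5 mM) or high (30 mM) glucose for 24 h. Cells washed twice in cold PBS, lysed and deproteinized. Sorbitol measured in neutralized samples by colorimetric kit at 560 nm.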

[8] = target: T1, Aldo-keto reductase family 1 member B1; experiment: Inhibition of human recombinant aldose reductase expressed in Escherichia coli at 1 uM using DL-glyceraldehyde as substrate in presence of NADPH measured up to 7 days at 37 degC by spectrophotometric analysis
Outline: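 Inhibitor (1 μM, in DMSO) pre-incubated at 37 °C for 1, 3, 5 and 7 days before testing. Recombinant human AKR1B1 from E. coli then assayed by NADPH oxidation at 340 nm with 1.0 mM DL-glyceraldehyde and 150 μM NADPH in HEPES pH 7.5 buffer. Means ± SEM, n = 3.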

[9] = test system: Mus musculus; experiment: In vivo inhibition of aldose reductase in transgenic PAR37 mouse expressing human aldose reductase assessed as reduction in vacuolization at 35 mg/kg, po for 16 days by hematoxylin/eosin staining; format: functional, organism-based
Outline: (§2)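 PAR37 human AR transgenic mice and nontransgenic littermates, roughly equal by sex. Nursing mothers given 35 mg kg−1 in drinking water (DMSO vehicle) from pups' birth, or from 3 days before birth in one group. Sorbinil 80 mg kg−1 served as ARI control. Lenses taken at P16 and H&E-stained; vacuolated cross-sectional area measured on sections.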

[10] = test system: Mus musculus; experiment: In vivo inhibition of aldose reductase in wild type mouse assessed as reduction in vacuolization at 35 mg/kg, po for 16 days by hematoxylin/eosin staining; format: functional, organism-based; outline: as §2
[11] = test system: Mus musculus; experiment: In vivo inhibition of aldose reductase in wild type mouse assessed as reduction in vacuolization at 35 mg/kg, po administered 3 days prior to birth followed by compound treatment till day 16 by hematoxylin/eosin staining; format: functional, organism-based; outline: as §2
[12] = test system: Mus musculus; experiment: In vivo inhibition of aldose reductase in transgenic PAR37 mouse expressing human aldose reductase assessed as vacuolization at 35 mg/kg, po for 16 days by hematoxylin/eosin staining (reference value: 18%); format: functional; design: scale not given: the % may be the effect or the level left; outline: as §2
[13] = test system: Mus musculus; experiment: In vivo inhibition of aldose reductase in transgenic PAR37 mouse expressing human aldose reductase assessed as vacuolization at 35 mg/kg, po administered 3 days prior to birth followed by compound treatment till day 16 by hematoxylin/eosin staining (reference value: 18%); format: functional; design: scale not given: the % may be the effect or the level left; outline: as §2

| SMILES | inhibition [1] | inhibition [2] | Activity [3] [%] | IC50 [4] [µM] | Ki [5] [µM] | Activity [6] | inhibition [7] | inhibition [8] | inhibition [9] | inhibition [10] | inhibition [11] | Activity [12] [%] | Activity [13] [%] |
| --- | --- | --- | --- | --- | --- | --- | --- | --- | --- | --- | --- | --- | --- |
| O=C1NC(=O)[C@@]2(CCOc3ccc(F)cc32)N1 [SORBINIL] | Active | Active | 3.8 | – | – | – | – | – | – | – | – | – | – |
| Cc1cc(O)c2c(c1)C(=O)c1cc(O)cc(O)c1C2=O [EMODIN] | – | – | – | 2.69 | 2.11 | Toxic | Active | Active | Active | Active | Active | 6.3 | 2 |
